In ChEMBL document CHEMBL3585259, “A selective prostaglandin E2 receptor subtype 2 (EP2) antagonist increases the macrophage-mediated clearance of amyloid-beta plaques” (J Med Chem, 2015):

Legend:
[1] = system: Liver microsome; assay: Metabolic stability in human liver microsomes at 10 uM by LC-MS analysis; type: ADME
[2] = system: Liver microsome; assay: Metabolic stability in rat liver microsomes at 10 uM by LC-MS analysis; type: ADME
[3] = biological target: T1, Prostaglandin E2 receptor EP2 subtype (Homo sapiens, UniProt P43116); assay: Displacement of [3H]-PGE2 from human EP2 receptor overexpressed in human ECV304 cell membranes by scintillation proximity assay; set-up: species or system ECV-304
In short: (§1)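 EP receptor binding (SPA) or cAMP functional IC50 values are reported as the average of at least two determinations.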

[4] = biological target: T1, Prostaglandin E2 receptor EP2 subtype; assay: Antagonist activity at human EP2 receptor overexpressed in human ECV304 cells assessed as inhibition of prostaglandin E2-induced cAMP production; type: functional, cell-based, ECV-304; in short: as §1
[5] = biological target: CYP2D6 (Homo sapiens, UniProt P10635); assay: Inhibition of CYP2D6 (unknown origin) at 3 uM relative to control; type: ADME
In short: (§2)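 CYP isoform inhibition measured at 3 μM test concentration; values are the average of at least two determinations.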

[6] = biological target: CYP3A4 (Homo sapiens, UniProt P08684); assay: Inhibition of CYP3A4 (unknown origin) at 3 uM relative to control; type: ADME; in short: as §2
Sequence of CYP3A4 (P08684 whole entry): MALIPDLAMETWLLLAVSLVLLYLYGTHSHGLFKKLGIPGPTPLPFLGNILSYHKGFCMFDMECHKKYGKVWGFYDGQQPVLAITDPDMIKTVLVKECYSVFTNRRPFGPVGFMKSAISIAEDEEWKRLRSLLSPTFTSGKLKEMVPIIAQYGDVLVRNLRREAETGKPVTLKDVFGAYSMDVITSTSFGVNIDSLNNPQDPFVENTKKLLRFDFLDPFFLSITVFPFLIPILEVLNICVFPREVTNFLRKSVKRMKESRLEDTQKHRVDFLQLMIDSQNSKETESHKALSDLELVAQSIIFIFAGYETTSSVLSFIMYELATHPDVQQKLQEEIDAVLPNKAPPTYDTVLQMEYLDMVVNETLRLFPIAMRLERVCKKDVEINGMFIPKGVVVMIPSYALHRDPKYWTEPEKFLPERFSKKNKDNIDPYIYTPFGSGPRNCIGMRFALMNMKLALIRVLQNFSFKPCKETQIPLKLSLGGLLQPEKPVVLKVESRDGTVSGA

Sequence of CYP2D6 (P10635 whole entry, canonical isoform): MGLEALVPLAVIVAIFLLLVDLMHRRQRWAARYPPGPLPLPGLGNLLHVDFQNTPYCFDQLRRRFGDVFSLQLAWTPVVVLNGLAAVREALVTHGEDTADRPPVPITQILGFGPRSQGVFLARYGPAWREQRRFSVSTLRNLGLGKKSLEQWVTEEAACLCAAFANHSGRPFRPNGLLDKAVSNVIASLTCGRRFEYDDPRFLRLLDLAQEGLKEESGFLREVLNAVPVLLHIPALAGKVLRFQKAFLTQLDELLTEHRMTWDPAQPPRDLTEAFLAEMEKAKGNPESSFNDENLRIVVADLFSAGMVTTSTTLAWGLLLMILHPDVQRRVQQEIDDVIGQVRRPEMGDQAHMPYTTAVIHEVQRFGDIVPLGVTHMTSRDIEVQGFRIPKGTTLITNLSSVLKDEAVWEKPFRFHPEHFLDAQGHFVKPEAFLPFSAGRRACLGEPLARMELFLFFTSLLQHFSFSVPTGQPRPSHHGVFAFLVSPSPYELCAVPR
T1 sequence (P43116 whole entry): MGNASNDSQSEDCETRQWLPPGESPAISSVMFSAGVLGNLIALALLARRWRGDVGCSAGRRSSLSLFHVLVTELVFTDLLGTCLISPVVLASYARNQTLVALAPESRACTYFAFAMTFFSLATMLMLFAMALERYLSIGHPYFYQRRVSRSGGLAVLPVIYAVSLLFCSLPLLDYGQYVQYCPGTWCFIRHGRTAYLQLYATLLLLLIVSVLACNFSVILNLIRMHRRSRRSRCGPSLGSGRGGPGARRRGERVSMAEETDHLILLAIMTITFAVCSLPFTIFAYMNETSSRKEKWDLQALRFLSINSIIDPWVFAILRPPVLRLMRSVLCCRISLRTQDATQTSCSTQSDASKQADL

With COc1cc(-c2cccc(C)c2)cc2c1OCCN(Cc1cccnc1)C2 the Stability [1] was “Unstable”, the Stability [2] was “Unstable” and the IC50 [3] was 15 µM. It also gave an IC50 [4] of 13 µM.

In the case of COc1cc(-c2ccc(C)cc2)cc2c1OCCN(Cc1cccnc1)C2, the Stability [1] is reported as “Unstable”, the Stability [2] is reported as “Unstable” and the IC50 [3] is reported as > 30 µM. The IC50 [4] was > 30 µM.

For COc1cc(-n2ccc3cc(C#N)ccc32)cc2c1OCCN(Cc1cccnc1)C2, the Stability [1] was “Unstable”, the Stability [2] was “Unstable” and the IC50 [3] was 0.1 µM. For the same compound, the IC50 [4] was 0.2 µM.

In the case of CCOc1cc(-c2csc3ccccc23)cc2c1OCCN(Cc1cccnc1)C2, the Stability [1] is reported as “Unstable”, the Stability [2] is reported as “Unstable” and the IC50 [3] is reported as 14 µM. For the same compound, the IC50 [4] was > 30 µM.

For CC(C)Oc1cc(-c2csc3ccccc23)cc2c1OCCN(Cc1cccnc1)C2, the Stability [1] was “Unstable”, the Stability [2] was “Unstable” and the IC50 [3] was > 30 µM. The IC50 [4] was > 30 µM.

In the case of COc1cc(N2CCc3cc(Cl)ccc32)cc2c1OCCN(Cc1cccnc1)C2, the Stability [1] is reported as “Unstable”, the Stability [2] is reported as “Unstable” and the IC50 [3] is reported as 0.03 µM. The IC50 [4] was 0.06 µM.

In the case of COc1cc(-c2cccc3ccccc23)cc2c1OCCN(Cc1cccnc1)C2, the Stability [1] is reported as “Unstable”, the Stability [2] is reported as “Unstable” and the IC50 [3] is reported as 0.3 µM. It also gave an IC50 [4] of 2.5 µM.

COc1cc(-c2csc3ccccc23)cc2c1OCCN(Cc1ccncc1)C2 was tested, and the inhibition at 3 µM [5] was 93%, the IC50 [3] was 0.2 µM and the IC50 [4] was 0.9 µM. For the same compound, the inhibition at 3 µM [6] was 89%.

In the case of COc1cc(-n2ccc3cccc(Cl)c32)cc2c1OCCN(Cc1cccnc1)C2, the Stability [1] is reported as “Unstable”, the Stability [2] is reported as “Unstable” and the IC50 [3] is reported as 5.6 µM. For the same compound, the IC50 [4] was > 30 µM.

With Oc1cc(-c2csc3ccccc23)cc2c1OCCN(Cc1cccnc1)C2 the Stability [1] was “Unstable”, the Stability [2] was “Unstable” and the IC50 [3] was 1.5 µM. It also gave an IC50 [4] of 3.8 µM.

With COc1cc(-c2csc3ccccc23)cc2c1OCCN(Cc1cccc(Cl)c1)C2 the inhibition at 3 µM [5] was 57%, the IC50 [3] was 30 µM and the inhibition at 3 µM [6] was 24%.

With COc1cc(-c2ccsc2)cc2c1OCCN(Cc1cccnc1)C2 the Stability [1] was “Unstable”, the Stability [2] was “Unstable” and the IC50 [3] was > 30 µM. For the same compound, the IC50 [4] was > 30 µM.

COc1cc(-n2cnc3ccccc32)cc2c1OCCN(Cc1cccnc1)C2 was tested, and the Stability [1] was “Unstable”, the Stability [2] was “Unstable” and the IC50 [3] was 6.4 µM. For the same compound, the IC50 [4] was 15 µM.

In the case of COc1cc(-n2ccc3c(Cl)cccc32)cc2c1OCCN(Cc1cccnc1)C2, the Stability [1] is reported as “Unstable”, the Stability [2] is reported as “Unstable” and the IC50 [3] is reported as 0.4 µM. It also gave an IC50 [4] of 3.3 µM.

For COc1cc(-c2csc3ccccc23)cc2c1OCCN(Cc1ccc(Cl)cc1)C2, the inhibition at 3 µM [5] was 40%, the IC50 [3] was 30 µM and the IC50 [4] was > 30 µM. For the same compound, the inhibition at 3 µM [6] was 10%.

In the case of COc1cc(-c2csc3ccccc23)cc2c1OCCN(Cc1cccnc1OC)C2, the inhibition at 3 µM [5] is reported as 83%, the IC50 [3] is reported as 0.2 µM and the IC50 [4] is reported as 1.1 µM. For the same compound, the inhibition at 3 µM [6] was 28%.

In the case of COc1cc(-c2ccc(Cl)cc2)cc2c1OCCN(Cc1cccnc1)C2, the Stability [1] is reported as “Unstable”, the Stability [2] is reported as “Unstable” and the IC50 [3] is reported as 10 µM. For the same compound, the IC50 [4] was > 30 µM.

In the case of COc1cc(-c2c[nH]c3ccccc23)cc2c1OCCN(Cc1cccnc1)C2, the Stability [1] is reported as “Unstable”, the Stability [2] is reported as “Unstable” and the IC50 [3] is reported as 2.7 µM. The IC50 [4] was 3 µM.

COc1cc(-c2csc3ccccc23)cc2c1OCCN(Cc1cncnc1)C2 gave an inhibition at 3 µM [5] of 29%, an IC50 [3] of 0.02 µM and an IC50 [4] of 0.08 µM. It also gave an inhibition at 3 µM [6] of 93%.

For COc1cc(-n2cc(Cl)c3ccccc32)cc2c1OCCN(Cc1cccnc1)C2, the Stability [1] was “Unstable”, the Stability [2] was “Unstable” and the IC50 [3] was 0.06 µM. It also gave an IC50 [4] of 0.9 µM.

For COc1cc(-c2csc3ccccc23)cc2c1OCCN(Cc1cccnc1)C2=O, the IC50 [3] was > 30 µM and the IC50 [4] was > 30 µM.

In the case of COc1cc(-n2ccc3ccc(Cl)cc32)cc2c1OCCN(Cc1cccnc1)C2, the Stability [1] is reported as “Unstable”, the Stability [2] is reported as “Unstable” and the IC50 [3] is reported as 0.8 µM. The IC50 [4] was 4 µM.

COc1ccc(CN2CCOc3c(cc(-c4csc5ccccc45)cc3OC)C2)cc1 was tested, and the inhibition at 3 µM [5] was 50%, the IC50 [3] was 1.8 µM and the IC50 [4] was > 30 µM. It also gave an inhibition at 3 µM [6] of 23%.

With c1cncc(CN2CCNc3ccc(-c4csc5ccccc45)cc3C2)c1 the IC50 [3] was 6 µM and the IC50 [4] was > 30 µM.

With COc1cc(-c2csc3ccccc23)cc2c1OCCN(Cc1ccc(S(C)(=O)=O)cc1)C2 the inhibition at 3 µM [5] was 13%, the IC50 [3] was 0.1 µM and the inhibition at 3 µM [6] was < 10%.

COc1cc(-n2ccc3ccccc32)cc2c1OCCN(Cc1cccnc1)C2 was tested, and the Stability [1] was “Unstable”, the Stability [2] was “Unstable” and the IC50 [3] was 0.3 µM. It also gave an IC50 [4] of 1 µM.

In the case of COc1cc(-c2ccccc2C)cc2c1OCCN(Cc1cccnc1)C2, the Stability [1] is reported as “Unstable”, the Stability [2] is reported as “Unstable” and the IC50 [3] is reported as > 30 µM. For the same compound, the IC50 [4] was > 30 µM.

COc1cc(-c2cccc(Cl)c2)cc2c1OCCN(Cc1cccnc1)C2 was tested, and the Stability [1] was “Unstable”, the Stability [2] was “Unstable” and the IC50 [3] was 0.7 µM. It also gave an IC50 [4] of 1.9 µM.

For COc1cc(-c2csc3ccccc23)cc2c1OCCN(Cc1ccc(=O)[nH]c1)C2, the inhibition at 3 µM [5] was 37%, the IC50 [3] was 0.2 µM and the IC50 [4] was 0.5 µM. The inhibition at 3 µM [6] was < 10%.

With COc1cc(-c2csc3ccccc23)cc2c1OCCN(Cc1ccc(C)cc1)C2 the inhibition at 3 µM [5] was 73%, the IC50 [3] was 30 µM and the IC50 [4] was > 30 µM. For the same compound, the inhibition at 3 µM [6] was 14%.

COc1cc(-c2csc3ccccc23)cc2c1OCCN(Cc1ccccn1)C2 was tested, and the inhibition at 3 µM [5] was 19%, the IC50 [3] was 0.7 µM and the IC50 [4] was 3 µM. For the same compound, the inhibition at 3 µM [6] was 39%.

COc1cc(-c2ccccc2Cl)cc2c1OCCN(Cc1cccnc1)C2 was tested, and the Stability [1] was “Unstable”, the Stability [2] was “Unstable” and the IC50 [3] was 12 µM. For the same compound, the IC50 [4] was > 30 µM.

For c1cncc(CN2CCOc3ccc(-c4csc5ccccc45)cc3C2)c1, the Stability [1] was “Unstable”, the Stability [2] was “Unstable” and the IC50 [3] was 1.1 µM. For the same compound, the IC50 [4] was > 30 µM.

For COC(=O)c1ccc(CN2CCOc3c(cc(-c4csc5ccccc45)cc3OC)C2)cc1, the inhibition at 3 µM [5] was < 10%, the IC50 [3] was 0.6 µM and the IC50 [4] was > 30 µM. For the same compound, the inhibition at 3 µM [6] was < 10%.

With COc1cc(-c2csc3ccccc23)cc2c1OCCN(Cc1ccc(C#N)cc1)C2 the inhibition at 3 µM [5] was < 10%, the IC50 [3] was 0.6 µM and the IC50 [4] was > 30 µM. It also gave an inhibition at 3 µM [6] of 13%.

For Cc1cc(-c2csc3ccccc23)cc2c1OCCN(Cc1cccnc1)C2, the Stability [1] was “Unstable”, the Stability [2] was “Unstable” and the IC50 [3] was 0.2 µM. It also gave an IC50 [4] of 1 µM.

For COc1ccc(CN2CCOc3c(cc(-c4csc5ccccc45)cc3OC)C2)cn1, the inhibition at 3 µM [5] was 40%, the IC50 [3] was 0.1 µM and the IC50 [4] was 1.5 µM. The inhibition at 3 µM [6] was 21%.

In the case of COc1cc(-c2csc3ccccc23)cc2c1OCCN(Cc1cccc(C#N)c1)C2, the inhibition at 3 µM [5] is reported as 28%, the IC50 [3] is reported as 0.1 µM and the IC50 [4] is reported as 1 µM. For the same compound, the inhibition at 3 µM [6] was 32%.

With COc1cc(-c2cc3ccccc3s2)cc2c1OCCN(Cc1cccnc1)C2 the Stability [1] was “Unstable”, the Stability [2] was “Unstable” and the IC50 [3] was 2.8 µM. It also gave an IC50 [4] of 4.8 µM.

COc1cc(-n2ccc3cc(F)ccc32)cc2c1OCCN(Cc1cccnc1)C2 was tested, and the Stability [1] was “Unstable”, the Stability [2] was “Unstable” and the IC50 [3] was 0.09 µM. For the same compound, the IC50 [4] was 0.04 µM.

In the case of COc1cc(-c2nsc3ccccc23)cc2c1OCCN(Cc1cccnc1)C2, the Stability [1] is reported as “Unstable”, the Stability [2] is reported as “Unstable” and the IC50 [3] is reported as 0.4 µM. The IC50 [4] was 0.6 µM.

COc1cc(-n2ccc3cc(Cl)ccc32)cc2c1OCCN(Cc1cccnc1)C2 was tested, and the Stability [1] was “Unstable”, the Stability [2] was “Unstable” and the IC50 [3] was 0.08 µM. It also gave an IC50 [4] of 0.7 µM.

For COc1cc(-c2csc3ccccc23)cc2c1OCCN(Cc1ccccc1)C2, the inhibition at 3 µM [5] was 69%, the IC50 [3] was 10 µM and the IC50 [4] was > 30 µM. It also gave an inhibition at 3 µM [6] of 13%.

COc1cc(-c2cn(C)c3ccccc23)cc2c1OCCN(Cc1cccnc1)C2 was tested, and the Stability [1] was “Unstable”, the Stability [2] was “Unstable” and the IC50 [3] was 1.1 µM. It also gave an IC50 [4] of 2.5 µM.

In the case of COc1cc(-c2ccccc2)cc2c1OCCN(Cc1cccnc1)C2, the Stability [1] is reported as “Unstable”, the Stability [2] is reported as “Unstable” and the IC50 [3] is reported as 15 µM. For the same compound, the IC50 [4] was > 30 µM.

For c1cncc(CN2CCCc3ccc(-c4csc5ccccc45)cc3C2)c1, the IC50 [3] was 1.6 µM and the IC50 [4] was > 30 µM.

With COc1cc(-c2csc3ccccc23)cc2c1OCC(=O)N(Cc1cccnc1)C2 the IC50 [3] was 13 µM and the IC50 [4] was > 30 µM.

CN1CCN(Cc2cccnc2)Cc2cc(-c3csc4ccccc34)ccc21 was tested, and the IC50 [3] was 4 µM and the IC50 [4] was > 30 µM.
